Calls of active or inactive are those of the source. No cut-off for these calls is given here.

This passage reports Activity results from ChEMBL document CHEMBL1145520, “RAS-RAF-MEK-dependent oxidative cell death involving voltage-dependent anion channels” (Nature, 2007).

This test has as its system BJ. The experiment in a line: Prevention of induction of cell death in human BJ cells expressing TERT, LT, ST and RAS G12V mutant genes cells after 24 hrs in presence of beta-carotene. Format: functional, cell-based. An outline of the steps:
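BJ-TERT/LT/ST/RASV12 cells treated 24 h with erastin across roughly 1–2.5 µM, together with DMSO or an antioxidant (α-tocopherol, BHT or β-carotene). Viability read afterwards.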

With `CCOc1ccccc1-n1c(C(C)N2CCN(C(=O)COc3ccc(Cl)cc3)CC2)nc2ccccc2c1=O` (stereo unspecified) [ERASTIN], the outcome was Active.
